This is a sample that favours compounds with a hit; in the whole collection about 2.1% have one here.
MC4R barr agon – activates human MC4R beta-arrestin recruitment; U2OS MC4R beta-arrestin complementation, luminescence; percent of melanotan II response, DMSO zero; 0.98% of 360,000 active; activation, % at 8.9 µM; P32245;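 active = activation above a per-plate cutoff, the mean activation of sample wells on that plate plus 3 SD, cut at about 8% in these data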
Target sequence (P32245 whole entry, looked up): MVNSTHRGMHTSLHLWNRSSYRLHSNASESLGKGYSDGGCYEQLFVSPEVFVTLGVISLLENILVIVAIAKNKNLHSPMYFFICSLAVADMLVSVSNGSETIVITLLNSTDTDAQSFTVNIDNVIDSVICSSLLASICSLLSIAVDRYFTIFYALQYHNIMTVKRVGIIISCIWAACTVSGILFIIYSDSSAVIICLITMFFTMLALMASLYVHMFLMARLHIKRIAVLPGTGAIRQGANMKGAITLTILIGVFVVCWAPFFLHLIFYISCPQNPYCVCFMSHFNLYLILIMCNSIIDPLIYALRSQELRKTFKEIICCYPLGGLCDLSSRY
NOD2-RIPK2 inh – NOD2-RIPK2 protein interaction inhibition | CHO BLA complementation NOD2-RIPK2, CCF4 ratio | inhibition, % at 4.98 µM | 0.38% of 360,000 active; in the data active = inhibition above about 21%
TLR9-MyD88 block – inhibitors of human TLR9-MyD88 binding. 0.21% of 340,000 active. inhibition, % at 4.98 µM. CHO BLA complementation TLR9-MyD88, CCF4 FRET ratio;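 active = inhibition above the mean over all tested compounds plus 3 SD, cut at about 21% in these data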
beta cell repl – MIN6 beta-cell proliferation induction; MIN6 cells proliferation, ATPlite luminescence, 48 h; cells starved in 0.2% serum; 100% = growth in 10% serum; proliferation, % at 10 µM; 0.29% of 330,000 active; AID 2380;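 active = compounds whose signal lies at least 3.5 SD above the mean of all wells on their plate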
MC4R antagonist – antagonists of human melanocortin 4 receptor (MC4R) | inhibition, % at 6.5 µM | MC4R-expressing cells, MTII-stimulated cAMP, LANCE TR-FRET | P32245 | 0.48% of 360,000 active | AID 540295;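 active = inhibition above its plate's cutoff, the mean of tested wells on that plate plus 3 SD, cut at about 29% in these data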
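Material – human MC4R-expressing U2OS cells · Repeats – no replicates · Detection – TR-FRET with Eu-cAMP and labeled anti-cAMP, 671 nm · Times – compound 30 min, challenge 1 h, detection 1 h · Compound – single nominal compound dose of 6.5 µM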
TLR4-MyD88 BLA – TLR4-MyD88 interaction inhibition in cells; O00206+Q99836; HeLa CL3-4 TLR4/MyD88 BLA complementation, FRET ratio; inhibition, % at 8.4 µM; 0.18% of 200,000 active; in the data active = inhibition above about 25%
MC4R barr conf – human MC4R beta-arrestin agonism confirmation. 31% of 2,400 active. AID 602192. U2OS MC4R beta-arrestin recruitment, luminescence; scaled DMSO 0%, Melanotan II 100%. activation, % at 8.9 µM. shares compounds with MC4R barr agon;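 active = mean activation across replicates above the hit cutoff set in the earlier primary screen, cut at about 8% in these data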
MOR-DOR barr ag – OPRM1-OPRD1 heterodimer agonism counter-screen | shares compounds with MC4R barr agon | U2OS PathHunter beta-arrestin, beta-gal luminescence; percent of deltorphin B response, DMSO zero | activation, % at 9.2 µM | 5.8% of 2,400 active | AID 602194;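 active = mean activation across replicates exceeds the hit threshold derived in the earlier primary screen, cut at about 18% in these data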
Large screens that a line does not name were inactive (follow-up assays come after a bar, where shown).

CN(C)CCOc1nc(-c2ccccc2)nc2c1oc1ccccc12	MC4R barr agon 16.4 | MC4R barr conf inactive | MOR-DOR barr ag inactive
CC(=O)Nc1cc(-c2cccc(C(=O)NCCN(C)C)c2)cn2c(-c3ccc(F)c(Cl)c3)cnc12	none (no result: TLR9-MyD88 block, beta cell repl, TLR4-MyD88 BLA)
CC1CC(C)CN(C(=O)CN2C(=O)NC(c3ccccc3)(c3ccccc3)C2=O)C1 (configuration not stated)	none (no result: TLR4-MyD88 BLA)
OCCCCc1nccc2c1[nH]c1ccccc12	none (no result: TLR4-MyD88 BLA)
COc1ccc2oc(-c3ccc(C)c(NC(=O)c4ccc(N5CCOCC5)c([N+](=O)[O-])c4)c3)nc2c1	MC4R barr agon 10.7 | MC4R barr conf inactive | MOR-DOR barr ag inactive
COc1cc(-c2nnc3sc(Cc4ccc(Cl)cc4)nn23)cc(OC)c1OC	MC4R barr agon 14 (no result: TLR4-MyD88 BLA) | MC4R barr conf 11 | MOR-DOR barr ag inactive
CSc1ccc(OC2(C)CCN(Cc3ccc(C(C)C)cc3)C2)cc1 (configuration not stated)	MC4R barr agon 12 (no result: TLR9-MyD88 block, beta cell repl, TLR4-MyD88 BLA) | MC4R barr conf inactive | MOR-DOR barr ag inactive
COc1ccc(NC(=O)COC(=O)c2c(NC(C)=O)sc(C)c2C)cc1	MC4R barr agon 31 (no result: beta cell repl, TLR4-MyD88 BLA) | MC4R barr conf 18 | MOR-DOR barr ag inactive
CCOc1ccc(C2C=C(c3ccccc3)Nc3nnnn32)cc1 (configuration not stated)	none
CC(C)(C)C1CCC(CN2C(Nc3ccccc3)=NC[C@@H]2Cc2ccccc2)CC1 (some centres not stated)	MC4R barr agon 14 (no result: TLR4-MyD88 BLA) | MC4R barr conf 11 | MOR-DOR barr ag inactive
COc1c(C(=O)Nc2ccc(Br)cn2)ccc2ccccc12	MC4R barr agon 12.0 (no result: TLR4-MyD88 BLA) | MC4R barr conf inactive | MOR-DOR barr ag inactive
COC(=O)N[C@H](CC(C)=O)c1cccc(C(F)(F)F)c1	none
COc1ccccc1NC(=O)c1oc2ccccc2c1NC(=O)C1CC1	MC4R barr agon 10 (no result: TLR4-MyD88 BLA) | MC4R barr conf inactive | MOR-DOR barr ag inactive
CCOC(=O)CSc1ccc(C(=O)NCCCN2CCOCC2)cc1[N+](=O)[O-]	none (no result: TLR4-MyD88 BLA)
Cc1cccc(NC(=O)/C(C#N)=C/c2cn(CC(=O)NCc3ccco3)c3ccccc23)c1C	none
CCCCNC(=S)N(C)/N=C/c1ccc(OCC(=O)Nc2c(C)cc(C)cc2C)c(OC)c1	MC4R barr agon 14 | MC4R barr conf 11 | MOR-DOR barr ag inactive
CC(C)c1ccc(NC(=S)NCc2ccc3c(c2)OCO3)cc1	MC4R barr agon 11.5 | MC4R barr conf inactive | MOR-DOR barr ag inactive
Cc1cccc(NC(=O)c2cc(-c3ccccn3)nc3ccccc23)c1C	none
CCC(c1nnnn1-c1ccc2c(c1)OCCO2)N1CCc2ccccc2C1 (configuration not stated)	none (no result: MC4R barr agon, TLR9-MyD88 block, beta cell repl, MC4R antagonist, TLR4-MyD88 BLA)
COc1ccc2c(c1)CCc1c(C(=O)NCCc3ccc(OC)c(OC)c3)noc1-2	MC4R barr agon 20 | MC4R barr conf inactive | MOR-DOR barr ag inactive
CCOc1ccc(OCCSc2nc(C)cc(=O)[nH]2)cc1	none
CCc1c(C2(O)CCCCC2)[nH]c2ccc(C#N)cc12	MC4R barr agon 11 (no result: TLR4-MyD88 BLA) | MC4R barr conf inactive | MOR-DOR barr ag inactive
Cc1cccc(Nc2nc(N)nc(CCl)n2)c1	none (no result: TLR4-MyD88 BLA)
COc1ccccc1-n1cc(-c2ccc(Br)cc2)[nH]c1=S	none (no result: TLR4-MyD88 BLA)
CCCCn1c(=O)c(CCC(=O)OCC(=O)Nc2ccc(F)c(Cl)c2)nc2ccccc21	MC4R barr agon 10 | MC4R barr conf inactive | MOR-DOR barr ag inactive
O=C(CN1CCN(c2ccccc2)CC1)NC(=O)NCc1ccccc1	MC4R barr agon 14.3 (no result: TLR4-MyD88 BLA) | MC4R barr conf inactive | MOR-DOR barr ag inactive
CCOC(=O)c1[nH]c2cc(OC)c(OC)cc2c1NC(=O)c1ccc2c(c1)OCO2	MC4R barr agon 26 | MC4R barr conf inactive | MOR-DOR barr ag inactive
N/C(=N\c1nc2ccccc2o1)NC(=O)c1ccccc1	MC4R barr agon 14 | MC4R barr conf inactive | MOR-DOR barr ag inactive
COc1ccc(N(C(=O)Cn2nnc(-c3ccc(C)o3)n2)C(C(=O)NC2CCCC2)c2ccncc2)cc1 (configuration not stated)	none (no result: TLR4-MyD88 BLA)
CCOc1ccc(OCCSc2nc3ccccc3c(=O)[nH]2)cc1	MC4R barr agon 9.6 | MC4R barr conf inactive | MOR-DOR barr ag inactive
COc1cc(/C=C/C(=O)O)cc2c1OCCO2	none
CCc1nonc1NC(=O)c1oc2cc(C)c(Cl)cc2c1C	none (no result: TLR4-MyD88 BLA)
O=C(NCc1ccco1)C(=O)c1cn(CC(=O)N2CCCCC2)c2ccccc12	none
COc1ccccc1NC(=O)c1oc2ccccc2c1C	none (no result: beta cell repl, TLR4-MyD88 BLA)
COc1cccc(C(=O)NCCNC(=O)c2ccc(C)nc2)c1	none (no result: TLR4-MyD88 BLA)
CCN1CCCC1CNC(=O)Cn1nc(C)n2nc(-c3ccccc3)cc2c1=O (configuration not stated)	none (no result: TLR4-MyD88 BLA)
O=[N+]([O-])c1cc(/C=N/O)ccc1SCc1ccccc1Cl	MC4R barr agon 18 | MC4R barr conf inactive | MOR-DOR barr ag inactive
Cc1ccsc1/C=N/NC(=O)c1nnn(-c2nonc2N)c1CSc1ccccc1	MC4R barr agon 10.6 (no result: TLR4-MyD88 BLA) | MC4R barr conf inactive | MOR-DOR barr ag inactive
COc1cc(SC)ccc1C(=O)Nc1ccccc1C#N	MC4R barr agon 12.1 | MC4R barr conf inactive | MOR-DOR barr ag inactive
O=C(CN(CCc1ccccc1)S(=O)(=O)c1ccc(Cl)cc1)N/N=C/c1ccc2c(c1)OCO2	MC4R barr agon 24.6 | MC4R barr conf inactive | MOR-DOR barr ag inactive
CC(=O)Nc1sc2c(c1C#N)CCCCC2	none
CCc1ccc2c(c1)NC(=O)C2(C)Cc1ccccc1 (configuration not stated)	none (no result: TLR9-MyD88 block, beta cell repl, TLR4-MyD88 BLA)
O=C(c1cccc(-c2ccc(O)cc2)c1)N1CCN(c2ccc(F)cc2)CC1	MC4R barr agon 12.6 | MC4R barr conf inactive | MOR-DOR barr ag inactive
Cc1ccc(NC(=S)N(Cc2ccc(Br)cc2)Cc2ccc(C(=O)O)cc2)cc1C	none
CCc1nnc(NC(=O)c2cccc(OC)c2)s1	none
S=c1[nH]nc(COc2ccccc2)n1/N=C/c1c(Cl)cccc1Cl	MC4R barr agon 11 (no result: TLR4-MyD88 BLA) | MC4R barr conf inactive | MOR-DOR barr ag inactive
Cc1noc(C)c1CSc1ccccc1C(=O)O	none (no result: TLR4-MyD88 BLA)
O=C(Cc1cccc2ccccc12)N/N=C1\CCCc2ccccc21	none
Cc1cc(C)c2c(N)c(S(=O)(=O)Cc3ccccc3)sc2n1	none
COc1cccc(CNC(=O)[C@@H]2CCCN2C(=O)[C@@H]2CCCN2C(=O)c2ccc(Cl)cc2)c1	none (no result: MC4R barr agon, TLR9-MyD88 block, beta cell repl, MC4R antagonist, TLR4-MyD88 BLA)
CC1CCc2nc(NC(=O)CSc3nc4ccccc4o3)sc2C1 (configuration not stated)	MC4R barr agon 14 | MC4R barr conf inactive | MOR-DOR barr ag inactive
O=C(COc1ccccc1)Nc1nnc(COc2ccccc2)s1	MC4R barr agon 9.9 (no result: TLR4-MyD88 BLA) | MC4R barr conf inactive | MOR-DOR barr ag inactive
